Reference: article PMC2172527 (The Journal of Cell Biology, 2004)
“Also recorded” adds a separate entry of the source. Ends that are not written are not given here.

Key:
talin = assay: GST-PIPKIγ tail pull-down, rat brain extract; type: binding; settings: rat brain protein extracts; Western blot and Coomassie blue, Fig. 1 A, B
Outline: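 Bait: human PIPKIγ tail (aa 635–662) expressed as a GST fusion and purified, with GST alone as control. Used for affinity pull-down from lamprey spinal cord or rat brain extracts. Bound proteins were run on protein gels, then Coomassie blue stained or Western blotted with anti-talin antibody TD77.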

[1] = system: lamprey reticulospinal synapses; assay: EM of stimulated synapses in microinjected axons; type: cell-based, lamprey (Ichthyomyzon unicuspis); settings: GST-talin head-injected axons, estimated 0.5–2.5 μM; Fig. 5
[2] = target: PIPKIγ (90-kD protein doublet); assay: GST-talin head pull-down, lamprey extract; type: binding; settings: Western blot with anti-PIPKIγ antibody, Fig. 1 E
Outline: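 Bait: human talin 2 head (aa 1–438) expressed as a GST fusion and purified, with GST alone as control. Used for affinity purification from lamprey extract alongside a load lane. Eluates were Western blotted with an in-house anti-PIPKIγ antibody to detect the 90-kD doublet.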

affinity purification of PIPKIγ 90-kD doublet (in words) [2]	Molecule	affinity purification of talin (in words) (talin)	clathrin-mediated endocytosis at stimulated synapses (in words) [1]
	GST-PIPKIγ tail: GST fusion protein of human PIPKIγ tail (aa 635–662), the 28-aa COOH-terminal tail ({GST}-ATDIYFPTDERSWVYSPLHYSAQAPPAS)	purification of the upper talin band; also recorded: Talin was the only major band retained	
specifically affinity purified	GST-talin head: human talin 2 head (aa 1–438) expressed as GST fusion protein (protein, left off: GST, end not stated, kept) MVALSLKICVRHCNVVKTMQFEPSTAVYDACRVIRERVPEAQTGQASDYGLFLSDEDPRKGIWLEAGRTLDYYMLRNGDILEYKKKQRPQKIRMLDGSVKTVMVDDSKTVGELLVTICSRIGITNYEEYSLIQETIEEKKEEGTGTLKKDRTLLRDERKMEKLKAKLHTDDDLNWLDHSRTFREQGVDENETLLLRRKFFYSDQNVDSRDPVQLNLLYVQARDDILNGSHPVSFEKACEFGGFQAQIQFGPHVEHKHKPGFLDLKEFLPKEYIKQRGAEKRIFQEHKNCGEMSEIEAKVKYVKLARSLRTYGVSFFLVKEKMKGKNKLVPRLLGITKDSVMRVDEKTKEVLQEWPLTTVKRWAASPKSFTLDFGEYQESYYSVQTTEGEQISQLIAGYIDIILKKKQSKDRFGLEGDEESTMLEESVSPKKSTILQQQ		a perturbation of clathrin-mediated endocytosis at synapses similar to that observed with PIPK pep
